Measured values taken from ChEMBL document CHEMBL1147959, “N- and S-alpha-l-arabinopyranosyl[1,2,4]triazolo[3,4-b][1,3,4]thiadiazoles. First synthesis and biological evaluation” (2007).
In brackets after ≈: the same amount, converted by molar mass.

What was measured:
Assay type in all cases: functional
Penicillium italicum [1] = assay: Antifungal activity against Penicillium italicum ATCC 48114 at 5 mg/mL by diffusion agar method; conditions: read-out: IZ
How it was run: (§1)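 Agar diffusion. Compounds and standard drugs were dissolved in DMSO at 5 mg/mL and diluted to 5, 2.5 and 1 mg/mL. Hundred microlitres of each concentration was applied. Inhibition was scored against the control: 0.1–0.5 cm beyond control = +, 0.6–1.0 cm = ++, 1.0–1.5 cm = +++, 0 = not detected.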

Staphylococcus aureus [2] = assay: Antibacterial activity against Staphylococcus aureus ATCC 25923 at 5 mg/mL by diffusion agar method; conditions: read-out: IZ; how it was run: as §1
Escherichia coli [3] = assay: Antibacterial activity against Escherichia coli ATCC 23556 at 5 mg/mL by diffusion agar method; conditions: read-out: IZ; how it was run: as §1
Penicillium italicum [4] = assay: Antifungal activity against Penicillium italicum ATCC 48114 by broth dilution method
How it was run: (§2)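 MIC by twofold serial broth dilution. Compounds were dissolved in DMSO at 1.6 mg/mL as stock. Dilutions in Mueller–Hinton broth and Sabouraud dextrose broth ran from 800 down to 0.78. Inoculated broth containing DMSO alone at the same dilutions served as control. Gentamycin and griseofulvin were the reference drugs.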

Staphylococcus aureus [5] = assay: Antibacterial activity against Staphylococcus aureus ATCC 25923 by broth dilution method; how it was run: as §2
Escherichia coli [6] = assay: Antibacterial activity against Escherichia coli ATCC 23556 by broth dilution method; how it was run: as §2
Aspergillus fumigatus [7] = assay: Antifungal activity against Aspergillus fumigatus ATCC 96918 at 1 mg/mL by diffusion agar method; conditions: read-out: IZ; how it was run: as §1
Aspergillus fumigatus [8] = assay: Antifungal activity against Aspergillus fumigatus ATCC 96918 at 2.5 mg/mL by diffusion agar method; conditions: read-out: IZ; how it was run: as §1
Aspergillus fumigatus [9] = assay: Antifungal activity against Aspergillus fumigatus ATCC 96918 at 5 mg/mL by diffusion agar method; conditions: read-out: IZ; how it was run: as §1
Penicillium italicum [10] = assay: Antifungal activity against Penicillium italicum ATCC 48114 at 2.5 mg/mL by diffusion agar method; conditions: read-out: IZ; how it was run: as §1
[11] = system: Syncephalastrum racemosum; assay: Antifungal activity against Syncephalastrum racemosum ATCC 18192 at 5 mg/mL by diffusion agar method; conditions: read-out: IZ; how it was run: as §1
[12] = system: Syncephalastrum racemosum; assay: Antifungal activity against Syncephalastrum racemosum ATCC 18192 at 2.5 mg/mL by diffusion agar method; conditions: read-out: IZ; how it was run: as §1
Staphylococcus aureus [13] = assay: Antibacterial activity against Staphylococcus aureus ATCC 25923 at 1 mg/mL by diffusion agar method; conditions: read-out: IZ; how it was run: as §1
Staphylococcus aureus [14] = assay: Antibacterial activity against Staphylococcus aureus ATCC 25923 at 2.5 mg/mL by diffusion agar method; conditions: read-out: IZ; how it was run: as §1
Pseudomonas aeruginosa [15] = assay: Antibacterial activity against Pseudomonas aeruginosa ATCC 10145 at 5 mg/mL by diffusion agar method; conditions: read-out: IZ; how it was run: as §1
Pseudomonas aeruginosa [16] = assay: Antibacterial activity against Pseudomonas aeruginosa ATCC 10145 at 2.5 mg/mL by diffusion agar method; conditions: read-out: IZ; how it was run: as §1
Pseudomonas aeruginosa [17] = assay: Antibacterial activity against Pseudomonas aeruginosa ATCC 10145 at 1 mg/mL by diffusion agar method; conditions: read-out: IZ; how it was run: as §1
Bacillus subtilis [18] = assay: Antibacterial activity against Bacillus subtilis ATCC 6633 at 1 mg/mL by diffusion agar method; conditions: read-out: IZ; how it was run: as §1
Bacillus subtilis [19] = assay: Antibacterial activity against Bacillus subtilis ATCC 6633 at 2.5 mg/mL by diffusion agar method; conditions: read-out: IZ; how it was run: as §1
Bacillus subtilis [20] = assay: Antibacterial activity against Bacillus subtilis ATCC 6633 at 5 mg/mL by diffusion agar method; conditions: read-out: IZ; how it was run: as §1
Escherichia coli [21] = assay: Antibacterial activity against Escherichia coli ATCC 23556 at 2.5 mg/mL by diffusion agar method; conditions: read-out: IZ; how it was run: as §1
Aspergillus fumigatus [22] = assay: Antifungal activity against Aspergillus fumigatus ATCC 96918 by broth dilution method; how it was run: as §2
[23] = system: Syncephalastrum racemosum; assay: Antifungal activity against Syncephalastrum racemosum ATCC 18192 by broth dilution method; how it was run: as §2
Pseudomonas aeruginosa [24] = assay: Antibacterial activity against Pseudomonas aeruginosa ATCC 10145 by broth dilution method
How it was run: (§3)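 MIC by twofold serial broth dilution. Compounds were dissolved in DMSO as a 1.6 mg/mL stock and diluted in Mueller-Hinton broth or Sabouraud dextrose broth to 800, 400, 200, 100, 50, 25, 12.5, 6.25, 3.12, 1.56 and 0.78. A control of inoculated broth with DMSO alone at the same dilutions was included. Gentamycin and griseofulvin served as reference drugs.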

Bacillus subtilis [25] = assay: Antibacterial activity against Bacillus subtilis ATCC 6633 by broth dilution method; how it was run: as §3
Candida albicans [26] = assay: Antimicrobial activity against Candida albicans ATCC 14053 at 1 mg/mL by diffusion agar method; conditions: read-out: IZ; how it was run: as §1
Candida albicans [27] = assay: Antimicrobial activity against Candida albicans ATCC 14053 at 2.5 mg/mL by diffusion agar method; conditions: read-out: IZ; how it was run: as §1
Candida albicans [28] = assay: Antimicrobial activity against Candida albicans ATCC 14053 at 5 mg/mL by diffusion agar method; conditions: read-out: IZ; how it was run: as §1
Escherichia coli [29] = assay: Antibacterial activity against Escherichia coli ATCC 23556 at 1 mg/mL by diffusion agar method; conditions: read-out: IZ; how it was run: as §1
Candida albicans [30] = assay: Antimicrobial activity against Candida albicans ATCC 14053 by broth dilution method; how it was run: as §2
Penicillium italicum [31] = assay: Antifungal activity against Penicillium italicum ATCC 48114 at 1 mg/mL by diffusion agar method; conditions: read-out: IZ; how it was run: as §1
[32] = system: Syncephalastrum racemosum; assay: Antifungal activity against Syncephalastrum racemosum ATCC 18192 at 1 mg/mL by diffusion agar method; conditions: read-out: IZ; how it was run: as §1

Compound | zone of inhibition at 5000 µg/mL (Penicillium italicum [1]) | zone of inhibition at 5000 µg/mL (Staphylococcus aureus [2]) | zone of inhibition at 5000 µg/mL (Escherichia coli [3]) | MIC (Penicillium italicum [4]) | MIC (Staphylococcus aureus [5]) | MIC (Escherichia coli [6]) | zone of inhibition at 1000 µg/mL (Aspergillus fumigatus [7]) | zone of inhibition at 2500 µg/mL (Aspergillus fumigatus [8]) | zone of inhibition at 5000 µg/mL (Aspergillus fumigatus [9]) | zone of inhibition at 2500 µg/mL (Penicillium italicum [10]) | zone of inhibition at 5000 µg/mL [11] | zone of inhibition at 2500 µg/mL [12] | zone of inhibition at 1000 µg/mL (Staphylococcus aureus [13]) | zone of inhibition at 2500 µg/mL (Staphylococcus aureus [14]) | zone of inhibition at 5000 µg/mL (Pseudomonas aeruginosa [15]) | zone of inhibition at 2500 µg/mL (Pseudomonas aeruginosa [16]) | zone of inhibition at 1000 µg/mL (Pseudomonas aeruginosa [17]) | zone of inhibition at 1000 µg/mL (Bacillus subtilis [18]) | zone of inhibition at 2500 µg/mL (Bacillus subtilis [19]) | zone of inhibition at 5000 µg/mL (Bacillus subtilis [20]) | other results
CC(=O)O[C@@H]1[C@@H](OC(C)=O)[C@H](n2nc3sc(-c4ccc(Cl)cc4)nn3c2=S)OC[C@@H]1OC(C)=O | 1 mm | 1 mm | 1 mm | > 1600 µg/mL | > 1600 µg/mL | > 1600 µg/mL |  |  |  |  |  |  |  |  |  |  |  |  |  |  | 
CC(=O)O[C@@H]1[C@@H](OC(C)=O)[C@H](Sc2nnc3sc(-c4ccc(Cl)cc4)nn23)OC[C@@H]1OC(C)=O | 1 mm | 1 mm | 1 mm | 1600 µg/mL (≈ 3040 µM) | 25 µg/mL (≈ 47.4 µM) | 1600 µg/mL (≈ 3040 µM) | 1 mm | 1 mm | 1 mm | 1 mm | 1 mm | 1 mm | 1 mm | 1 mm | 1 mm | 1 mm | 1 mm | 1 mm | 1 mm | 1 mm | zone of inhibition at 2500 µg/mL (Escherichia coli [21]): 1 mm; MIC (Aspergillus fumigatus [22]): 25 µg/mL (≈ 47.4 µM); MIC [23]: 1600 µg/mL (≈ 3040 µM); MIC (Pseudomonas aeruginosa [24]): 12.5 µg/mL (≈ 23.7 µM); MIC (Bacillus subtilis [25]): 25 µg/mL (≈ 47.4 µM)
O=C(N[C@H](CO)[C@H](O)c1ccc([N+](=O)[O-])cc1)C(Cl)Cl [CHLORAMPHENICOL] |  | 6 mm | 6 mm |  |  |  |  |  |  |  |  |  | 6 mm | 6 mm | 10 mm | 10 mm | 6 mm | 6 mm | 10 mm | 10 mm | zone of inhibition at 1000 µg/mL (Candida albicans [26]): 6 mm; zone of inhibition at 2500 µg/mL (Candida albicans [27]): 6 mm; zone of inhibition at 5000 µg/mL (Candida albicans [28]): 6 mm; zone of inhibition at 1000 µg/mL (Escherichia coli [29]): 6 mm; zone of inhibition at 2500 µg/mL (Escherichia coli [21]): 6 mm
COC1=CC(=O)C[C@@H](C)[C@]12Oc1c(Cl)c(OC)cc(OC)c1C2=O [GRISEOFULVIN] |  |  |  | 50 µg/mL (≈ 142 µM) |  |  |  |  |  |  |  |  |  |  |  |  |  |  |  |  | MIC (Aspergillus fumigatus [22]): 50 µg/mL (≈ 142 µM); MIC [23]: 50 µg/mL (≈ 142 µM); MIC (Candida albicans [30]): 50 µg/mL (≈ 142 µM)
CN(C/C=C/C#CC(C)(C)C)Cc1cccc2ccccc12 [TERBINAFINE] | 10 mm |  |  |  |  |  | 6 mm | 10 mm | 10 mm | 10 mm | 10 mm | 10 mm |  |  |  |  |  |  |  |  | zone of inhibition at 1000 µg/mL (Penicillium italicum [31]): 6 mm; zone of inhibition at 1000 µg/mL [32]: 10 mm
GENTAMICIN |  |  |  |  | 3.12 µg/mL | 12.5 µg/mL |  |  |  |  |  |  |  |  |  |  |  |  |  |  | MIC (Pseudomonas aeruginosa [24]): 12.5 µg/mL; MIC (Bacillus subtilis [25]): 1.56 µg/mL
